Compound activity: PubChem, The Scripps Research Institute Molecular Screening Center
A selection: hits, their analogues and other compounds. The true share with any hit is near 1.9%.
M5 ag – CHRM5 agonism in calcium assay; P08912; activation, % at 3 µM; CHO-K1 hM5 cells, Fluo-8 calcium fluorescence; 0% DMSO wells, 100% maximal acetylcholine response; 0.19% of 360,000 active;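 active means activation above the run's mean over test compounds plus 3 SD, cut at about 23% in these data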;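 further: signal is peak over basal fluorescence ratio across the kinetic read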
Target sequence (P08912 whole entry, looked up): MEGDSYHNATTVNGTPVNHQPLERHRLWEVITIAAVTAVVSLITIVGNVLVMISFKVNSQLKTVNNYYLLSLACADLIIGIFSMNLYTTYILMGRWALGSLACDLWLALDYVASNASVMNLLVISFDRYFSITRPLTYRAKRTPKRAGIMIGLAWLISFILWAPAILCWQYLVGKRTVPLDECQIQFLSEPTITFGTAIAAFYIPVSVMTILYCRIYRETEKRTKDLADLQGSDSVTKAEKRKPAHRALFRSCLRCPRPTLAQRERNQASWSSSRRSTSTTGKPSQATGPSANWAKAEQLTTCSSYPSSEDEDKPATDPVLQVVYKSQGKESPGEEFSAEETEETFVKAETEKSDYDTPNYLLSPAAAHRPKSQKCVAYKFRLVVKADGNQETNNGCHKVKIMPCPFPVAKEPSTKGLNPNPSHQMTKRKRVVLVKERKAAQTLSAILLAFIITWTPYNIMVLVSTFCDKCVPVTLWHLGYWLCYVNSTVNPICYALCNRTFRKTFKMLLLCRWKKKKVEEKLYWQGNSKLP
CHRM5 PAM – CHRM5 positive allosteric modulation | CHO-K1 hM5, Fluo-8 calcium, ACh EC20 PAM; 0% = ACh EC20, 100% = ACh EC100 | AID 624038 | P08912 | activation, % at 3 µM | 0.3% of 360,000 active;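 active means activation above the run cutoff, the mean activation of all test compounds plus 3 SD, cut at about 18% in these data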
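Measured by: Fluo-8 calcium fluorescence; material: human M5 receptor in CHO-K1 cells; schedule: Post-acetylcholine fluorescence recording 140 s; benchmarks: low control EC20 acetylcholine (0%), high control EC100 acetylcholine (100%); read-out: Max/basal fluorescence ratio as % of EC20–EC100 ACh window; compound: single dose, 3 µM nominal final test concentration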
M4 antag – blocks acetylcholine activation of human M4 receptor; CHO-hM4 cells, ACh EC80, Fluo-8 calcium fluorescence; inhibition, % at 3 µM; 0.73% of 360,000 active; AID 624125;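 active means inhibition above its plate's cutoff, the mean inhibition of sample wells plus 3 SD, cut at about 27% in these data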
M4 PAM – CHRM4 positive allosteric modulation | CHO-K1 hM4/Gqi5, Fluo-8 calcium fluorescence, ACh EC20; 0% = ACh EC20, 100% = maximal ACh | 0.4% of 360,000 active | P08173 | AID 624126 | activation, % at 3 µM;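 active means activation above its plate's cutoff, the mean activation of sample wells plus 3 SD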
CHRM5 antagonist – antagonists of human muscarinic M5 receptor (CHRM5). 0.59% of 360,000 active. inhibition, % at 3 µM. AID 624040. CHO-hM5 cells, Fluo-8 calcium fluorescence, ACh EC80;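 active means inhibition above a per-plate cutoff, the mean of that plate's test compounds plus 3 SD, cut at about 27% in these data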
CHRM4 agonist – CHRM4 agonism in calcium assay; CHO-K1 hM4/Gqi5, Fluo-8 calcium fluorescence; vehicle 0%, full acetylcholine response 100%; 0.14% of 360,000 active; activation, % at 3 µM; AID 624127;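 active means activation above the run mean over all test wells plus 3 SD, cut at about 32% in these data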;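 further: peak over basal fluorescence ratio per well then scaled between controls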
A number is an active result; 0 = inactive; - = not tested or not shown; ! = not active in a repeat.

SMILES	M5 ag	CHRM5 PAM	M4 antag	M4 PAM	CHRM5 antagonist	CHRM4 agonist
CCCC(=O)OCC[N+](C)(C)C	42	0	0	0	0	0
C[N+]1(C)C2CC(OC(=O)[C@H](CO)c3ccccc3)CC1C1OC12 (some centres undefined)	0	0	-	-	99	-
COC(=O)C(O)(c1ccc(NC(=S)NC(=O)c2ccc(Cl)cc2Cl)c(C)c1)C(F)(F)F (centres undefined)	0	0	0	0	27	0
CN1CCN(CCOC2c3ccccc3CSc3ccc(Cl)cc32)CC1 (centres undefined)	0	0	83	0	54	0
O=C(OCc1ccccc1)N1CCC2CC1c1cc(N3Cc4ccccc4-n4nncc4C3)ccc12 (centres undefined)	0	0	0	0	0	0
C/C=C1\NC(=O)[C@H](C)NC(=O)[C@@H](NC(=O)[C@H](Cc2ccc(O)cc2)NC(=O)[C@@H](NC(=O)/C(C)=C/C)C(C)C)[C@@H](C)OC(=O)[C@H](CCCc2ccc(O)cc2)NC(=O)[C@@H](CCC(=O)O)NC1=O	0	0	0	0	0	0
C[N+](C)(C)c1ccccc1	52	0	0	0	0	0
C[N+](C)(C)CCOC(=O)CBr	37	0	0	0	0	0
CC[N+](C)(CC)CCCOC(=O)C(O)(c1ccccc1)C1CCCCC1 (centres undefined)	0	0	99	0	98	0
Cc1[nH]c2ccc(OC(F)(F)F)cc2c1CCNCc1cccc([N+](=O)[O-])c1	0	0	0	0	29	0
Cc1cc(OCC(=O)N2CCC(C(=O)O)(c3ccccc3)CC2)c2c(C)c(C)c(=O)oc2c1	0	0	76	0	0	0
CCCOC(=O)c1ccc(-[n+]2c(-c3ccccc3)cc(-c3ccccc3)cc2-c2ccccc2)cc1	0	0	46	0	31	0
COc1cc(Br)cc(CN2CCN(C)CC2)c1O	0	0	41	0	0	0
COc1cccc(C(c2nnnn2C2CCCCC2)N2CCC3(CC2)C(=O)NCN3c2ccccc2)c1OC (centres undefined)	0	0	0	0	0	0
N#CC1=C(N)Oc2c(c(=O)oc3ccccc23)C1c1cccnc1 (centres undefined)	0	20.2	0	0	0	0
O=C(c1ccc(Cl)cc1)C1CCCN(Cc2cccc3cccnc23)C1 (centres undefined)	0	0	0	0	0	0
C#C[C@]1(O)CC[C@H]2[C@@H]3[C@H](O)C[C@H]4C[C@@H](O)CC[C@]4(C)[C@H]3CC[C@@]21C	0	0	0	0	0	0
O=C(COc1ccc(Cl)cc1)N(c1ccccc1Cl)C1CN2CCC1CC2 (centres undefined)	0	0	0	0	0	0
C[C@H]1[C@@H](OS(=O)(=O)O)C[C@@H]2C[C@H]([C@@H](O)c3cc(=O)[nH]c(=O)[nH]3)NC3=NC[C@H]1N32	0	0	0	0	0	0
CC(=O)OCC[N+](C)(C)C	100	0	79	0	98	96
COc1ccc(NS(=O)(=O)c2ccc(OCC(=O)N3CCN(C)CC3)cc2)cc1Cl	0	0	0	0	0	0
COC(=O)C1=C(c2ccc(F)cc2F)C[C@@H]2CC[C@H]1N2C	0	0	29.1	0	0	0
CC1OC(C[N+](C)(C)C)CC1O (centres undefined)	102	0	30	0	95	71
Brc1ccc(-[n+]2c(-c3ccccc3)cc(-c3ccccc3)cc2-c2ccccc2)cc1	0	0	40	0	0	0
Cc1ccccc1-c1ccc2c(c1)CNCc1cnnn1-2	0	0	0	0	0	0
SMILES	M5 ag	CHRM5 PAM	M4 antag	M4 PAM	CHRM5 antagonist	CHRM4 agonist
C[C@]12CC[C@@H](O)CC1=CCC1C2CC[C@@]2(C)C1C[C@@H](F)[C@H]2O (some centres undefined)	0	0	0	0	0	0
O=C(c1ccc(Cl)cc1)C1CCCN(Cc2cccc3ncccc23)C1 (centres undefined)	0	0	0	0	34	0
CCC(=NCc1ccco1)c1c(O)n(-c2ccc(OC)cc2)c(=O)[nH]c1=O	0	0	0	0	0	0
C=CCn1c(O)c(C(C)=Nc2ccc(NC(C)=O)cc2)c(=O)[nH]c1=O	0	0	0	21	0	0
CCCCCN1C(=O)c2cc(OC)ccc2[C@@]2(C(=O)OCC)Cc3cc(OC)ccc3[C@@H]12	0	0	0	0	0	0
O=C(c1ccc2c(c1)OCO2)C1CCCN(CC2CCCCC2)C1 (centres undefined)	0	0	41	0	0	0
C=C1C(=O)O[C@@H]2C[C@@H](C)[C@@H]3C=CC(=O)[C@@]3(C)[C@@H](OC(=O)CC(=O)O[C@H]3[C@@H]4C(=C)C(=O)O[C@@H]4C[C@@H](C)[C@@H]4C=CC(=O)[C@]43C)[C@H]12	0	0	38.6	0	0	0
COC(=O)C1=C(c2ccc(S(C)(=O)=O)cc2)C[C@@H]2CC[C@H]1N2C	0	0	0	0	0	0
COC1CC2C=C(C)C=CC=CC(=O)NC(c3ccccc3)CC=CCCC(O)CC(=O)C2=C1O (centres undefined)	0	0	87.1	0	53.8	0
CC(C)(C)c1ccc(C(=O)C2CCCN(C3CCC3)C2)cc1 (centres undefined)	0	0	32.0	0	0	0
COC(=O)C(O)(c1ccc(NC(=S)NC(=O)c2ccc(Cl)cc2Cl)cc1)C(F)(F)F (centres undefined)	0	0	0	0	0	0
CNC(=O)Oc1cccc2c1OC(C)(C)O2	0	0	0	0	0	0
COC1C(O)C(C)OC(OC2C(Oc3cccc4c(O)c5c(=O)oc6ccc(C)c7c(=O)oc(c34)c5c67)OC(C)C(O)C2O)C1O (centres undefined)	0	0	0	0	0	0
Cc1nc2ccccn2c1P(=S)(c1ccccc1)c1ccccc1	0	0	0	0	0	0
O=C1NC(=O)C(=Cc2ccc(N3CCN(C(=O)c4ccccc4)CC3)c([N+](=O)[O-])c2)C(=O)N1	0	0	48	54	0	41
COc1ccc(-[n+]2c(-c3ccccc3)cc(-c3ccc(C)cc3)cc2-c2ccccc2)cc1	0	0	82	0	81	0
C[N+](C)(N)CCOC(=O)C(O)(c1ccccc1)C1CCCCC1 (centres undefined)	0	0	99	0	99	0
CN1CCN(C(=O)COc2ccc(S(=O)(=O)NC3CCCCC3)cc2Cl)CC1	0	21	0	0	0	0
c1ccc(CNC2CN3CCC2CC3)cc1 (centres undefined)	0	0	0	0	0	0
CCC(=NCc1ccco1)c1c(O)n(-c2ccc(Cl)cc2)c(=O)[nH]c1=O	0	26	0	0	0	0
C[N+]12CCC(CC1)C(=C(c1ccccc1)c1ccccc1)C2	0	0	97	0	99	0
